# Results of several laboratories.
# Target: cGMP-dependent protein kinase 1 (PRKG1, Homo sapiens, UniProt Q13976)
# One construct used (Q13976 1-671): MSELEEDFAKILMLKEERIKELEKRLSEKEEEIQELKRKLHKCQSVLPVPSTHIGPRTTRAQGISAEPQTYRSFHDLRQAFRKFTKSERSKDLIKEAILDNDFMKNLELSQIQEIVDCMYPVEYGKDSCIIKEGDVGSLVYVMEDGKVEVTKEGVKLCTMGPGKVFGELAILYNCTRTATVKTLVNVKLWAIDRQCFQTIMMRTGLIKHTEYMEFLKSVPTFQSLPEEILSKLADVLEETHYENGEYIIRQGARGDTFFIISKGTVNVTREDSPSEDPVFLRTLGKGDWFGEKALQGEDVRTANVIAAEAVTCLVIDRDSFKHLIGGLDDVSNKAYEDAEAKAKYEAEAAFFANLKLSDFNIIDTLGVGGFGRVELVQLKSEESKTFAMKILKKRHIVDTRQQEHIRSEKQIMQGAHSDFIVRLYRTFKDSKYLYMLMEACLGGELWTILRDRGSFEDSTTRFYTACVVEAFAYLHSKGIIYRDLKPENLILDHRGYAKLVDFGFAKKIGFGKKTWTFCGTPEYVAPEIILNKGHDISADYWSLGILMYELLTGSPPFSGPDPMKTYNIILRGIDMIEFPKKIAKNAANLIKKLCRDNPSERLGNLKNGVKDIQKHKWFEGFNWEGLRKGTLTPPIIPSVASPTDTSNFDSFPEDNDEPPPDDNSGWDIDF
Compound,test,conditions,endpoint,result
Cn1nc(C(=O)NCc2ccc(C(=O)O)cc2)cc1-c1ccc2[nH]ccc2c1,"cell-free assay, competition with immobilised ligand",0.1 µM,remaining binding,100%
Cc1ccc(NC(=O)c2ccc(C)c(C(F)(F)F)c2)cc1C#Cc1nn(C2CCC(O)CC2)c2ncnc(N)c12 (stereo not shown),cell-free assay,10 µM,remaining signal,118%
CNC(=O)Nc1ccc2c(c1)CC[C@@]21OC(=O)N(CC(=O)N(Cc2ccc(F)cc2)[C@@H](C)C(F)(F)F)C1=O,"cell-free assay, competition with immobilised ligand",1 µM,remaining binding,100%
CC(C)(C)c1nc2c(s1)c1nc(N)ncc1c1ccc(NS(=O)(=O)c3c(F)cccc3F)c(F)c12,"enzyme activity, inhibitor, radiometric",1 µM,remaining activity,99%
CC(C)c1ccc(NC(=O)c2cccs2)c(-c2nc3ccccc3[nH]c2=O)c1,"enzyme activity, inhibitor",1 µM,activity vs control,123%
CCCS(=O)(=O)Nc1ccc(F)c(C(=O)c2c[nH]c3ncc(-c4ccc(Cl)cc4)cc23)c1F,"enzyme activity, inhibitor",1 µM,inhibition,< 10%
CCCOc1ccc(OC)c(F)c1C(=O)c1ccc(C(=O)N[C@@H]2CNC[C@H]2NC(=O)c2ccc3[nH]ncc3c2)cc1,"enzyme activity, inhibitor",0.1 µM,remaining activity,15%
CN1CC(Oc2cnc(C#N)cc2-c2ccn3nc(NC(=O)C4CC4)cc3c2)C1,"enzyme activity, inhibitor",1 µM,inhibition,2%
NS(=O)(=O)c1cc(NC(=O)Cc2ccccc2)ccc1Oc1cccc(Cl)c1,"cell-free assay, competition with immobilised ligand",1 µM,remaining binding,100%
Cn1cnc(Br)c1C1=CN(c2ncnc3[nH]cnc23)CCS1,"enzyme activity, inhibitor, radiometric",2 µM,inhibition,97.4%
CNC(=O)c1cc(Oc2ccc(NC(=O)Nc3ccc(Cl)c(C(F)(F)F)c3)cc2)ccn1,"enzyme activity, inhibitor",0.3 µM,inhibition,-10%
COc1cc2ncnc(Nc3ccc(Oc4ccccc4)c(C)c3C)c2cc1OC,"enzyme activity, inhibitor",1 µM,inhibition,4%
Cc1cc(-n2nc(Cc3cc(F)cc(C(F)(F)F)c3)nc2C)ccc1C(N)=O,"cell-free assay, competition with immobilised ligand",1 µM,remaining binding,100%
Cc1ccc(C(=O)NCc2ccsc2)cc1C#Cc1cn(C(C)C)c2ncnc(N)c12,"enzyme activity, inhibitor",1 µM,activity vs control,87%
CS(=O)(=O)N1CCCC(NC(=O)[C@H](CCC2CCCCC2)NC(=O)c2ccc(CNC(=O)c3cnc4ccccn34)cc2)C1 (stereo partly shown),"cell-free assay, competition with immobilised ligand",0.1 µM,remaining binding,100%
Nc1ncnc2occ(-c3ccc(NC(=O)Nc4cc(C(F)(F)F)ccc4F)cc3)c12,"cell-free assay, inhibitor",20 µM,remaining signal,87%
